≈ marks a conversion by molar mass, not a printed value. Calls of active or inactive are those of the source. The calls are words filed in the database; no cut-off is given here.
How the values were obtained:
Proteus vulgaris [1] = assay: Antimicrobial activity against Proteus vulgaris NCIM 2027 at 1000 ug/disk after 24 hrs by disk diffusion method; assay type: functional; settings: NCIM 2027, 24 h, read-out: DIZ
Summary of the method: (§1)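 Disc diffusion on Mueller–Hinton agar. 100 µl of bacterial suspension at 10⁸ CFU/ml is spread on the plate. Discs carry test compounds at two loadings, dissolved in DMSO; DMSO alone serves as negative control. Ofloxacin disc is the positive reference. Plates are incubated at 37 °C for 24 h, and the inhibition zone diameter is measured.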

[2] = tested on: Rhodococcus corynebacterioides; assay: Antimicrobial activity against Corynebacterium rubrum NCIM 2252 at 500 ug/disk after 24 hrs by disk diffusion method; assay type: functional; settings: Rhodococcoides corynebacterioides, NCIM 2252, 24 h; read-out: DIZ; summary of the method: as §1
Aliivibrio fischeri [3] = assay: Antimicrobial activity against Vibrio fischeri NCIM 2154 at 1000 ug/disk after 24 hrs by disk diffusion method; assay type: functional; settings: NCIM 2154, 24 h, read-out: DIZ
Summary of the method: (§2)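 Disc diffusion. 100 µl of bacterial suspension at 10⁸ CFU/ml was spread on Mueller–Hinton agar. Discs loaded with test compound dissolved in DMSO were placed on the lawn, with a DMSO-only disc as negative control. Plates were incubated at 37 °C for 24 h, and the inhibition zone diameter was measured.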

Aliivibrio fischeri [4] = assay: Antimicrobial activity against Vibrio fischeri NCIM 2154 after 24 hrs by serial dilution method; assay type: functional; settings: NCIM 2154, 24 h
Aspergillus parasiticus [5] = assay: Antimicrobial activity against Aspergillus parasiticus NCIM 904 at 1000 ug/disk after 72 hrs by disk diffusion method; assay type: functional; settings: NCIM 904, 72 h, read-out: DIZ
Summary of the method: (§3)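 Disc diffusion on Sabouraud's dextrose agar. 100 µl of fungal suspension at 10⁶ CFU/ml is spread on the plate. Discs carry test compounds at two loadings in DMSO; DMSO alone is the negative control. Clotrimazole disc is the positive reference. Plates are incubated at 27 °C for 72 h, and the zone of inhibition diameter is measured.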

Aliivibrio fischeri [6] = assay: Antimicrobial activity against Vibrio fischeri NCIM 2154 at 500 ug/disk after 24 hrs by disk diffusion method; assay type: functional; settings: NCIM 2154, 24 h, read-out: DIZ; summary of the method: as §2
Bacillus cereus [7] = assay: Antimicrobial activity against Bacillus cereus NCIM 2155 at 500 ug/disk after 24 hrs by disk diffusion method; assay type: functional; settings: NCIM 2155, 24 h, read-out: DIZ; summary of the method: as §1
Klebsiella aerogenes [8] = assay: Antimicrobial activity against Klebsiella aerogenes NCIM 2239 at 500 ug/disk after 24 hrs by disk diffusion method; assay type: functional; settings: NCIM 2239, 24 h, read-out: DIZ; summary of the method: as §1
Rhodotorula mucilaginosa [9] = assay: Antimicrobial activity against Rhodotorula rubra NCIM 3174 at 1000 ug/disk after 72 hrs by disk diffusion method; assay type: functional; settings: NCIM 3174, 72 h, read-out: DIZ
Summary of the method: (§4)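 Fungal disc diffusion. 100 µl of suspension at 10⁶ CFU/ml was spread on Sabouraud's dextrose agar. Discs carrying test compound in DMSO were applied, with a DMSO-only disc as negative control. Plates were incubated at 27 °C for 72 h, and the zone of inhibition diameter was measured.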

Pseudomonas aeruginosa = assay: Antimicrobial activity against Pseudomonas aeruginosa NCIM 2200 at 1000 ug/disk after 24 hrs by disk diffusion method; assay type: functional; settings: NCIM 2200, 24 h, read-out: DIZ; summary of the method: as §1
Salmonella typhimurium [10] = assay: Antimicrobial activity against Salmonella Typhimurium NCIM 2501 at 500 ug/disk after 24 hrs by disk diffusion method; assay type: functional, Salmonella enterica subsp. enterica serovar Typhimurium; settings: Salmonella enterica, NCIM 2501, 24 h; read-out: DIZ; summary of the method: as §2
Rhodotorula mucilaginosa [11] = assay: Antimicrobial activity against Rhodotorula rubra NCIM 3174 after 72 hrs by serial dilution method; assay type: functional; settings: NCIM 3174, 72 h
Summary of the method: (§5)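 MIC by broth dilution in Sabouraud's dextrose broth, run only on fungi found sensitive in the disc assay. Twofold serial dilutions were made in 1 ml broth per tube, covering 3.9 to 1000. Inoculated tubes were incubated at 27 °C for 72 h.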

Aspergillus parasiticus [12] = assay: Antimicrobial activity against Aspergillus parasiticus NCIM 904 at 500 ug/disk after 72 hrs by disk diffusion method; assay type: functional; settings: NCIM 904, 72 h, read-out: DIZ; summary of the method: as §3
Lipomyces lipofer [13] = assay: Antimicrobial activity against Lipomyces lipofer NCIM 3252 at 500 ug/disk after 72 hrs by disk diffusion method; assay type: functional; settings: NCIM 3252, 72 h, read-out: DIZ; summary of the method: as §3
Penicillium chrysogenum = assay: Antimicrobial activity against Penicillium chrysogenum NCIM 707 at 500 ug/disk after 72 hrs by disk diffusion method; assay type: functional; summary of the method: as §3
Bacillus subtilis [14] = assay: Antimicrobial activity against Bacillus subtilis NCIM 2063 after 24 hrs by serial dilution method; assay type: functional; settings: NCIM 2063, 24 h
Summary of the method: (§6)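 Broth dilution MIC in nutrient broth, run only for organisms found sensitive in disc diffusion. Compounds are two-fold serially diluted in 1 ml sterile broth per tube, spanning 3.9 to 1000. Inoculated tubes are incubated at 37 °C for 24 h.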

Aspergillus fumigatus = assay: Antimicrobial activity against Aspergillus fumigatus NCIM 902 at 1000 ug/disk after 72 hrs by disk diffusion method; assay type: functional; summary of the method: as §3
Rhodotorula mucilaginosa [15] = assay: Antimicrobial activity against Rhodotorula rubra NCIM 3174 at 500 ug/disk after 72 hrs by disk diffusion method; assay type: functional; settings: NCIM 3174, 72 h, read-out: DIZ; summary of the method: as §4
[16] = tested on: Rhodococcus corynebacterioides; assay: Antimicrobial activity against Corynebacterium rubrum NCIM 2252 at 1000 ug/disk after 24 hrs by disk diffusion method; assay type: functional; settings: Rhodococcoides corynebacterioides, NCIM 2252, 24 h; read-out: DIZ; summary of the method: as §1
Bacillus subtilis [17] = assay: Antimicrobial activity against Bacillus subtilis NCIM 2063 at 500 ug/disk after 24 hrs by disk diffusion method; assay type: functional; settings: NCIM 2063, 24 h, read-out: DIZ; summary of the method: as §1
Staphylococcus [18] = assay: Antimicrobial activity against Staphylococcus albus NCIM 2178 at 1000 ug/disk after 24 hrs by disk diffusion method; assay type: functional; settings: NCIM 2178, 24 h, read-out: DIZ; summary of the method: as §2
Proteus vulgaris [19] = assay: Antimicrobial activity against Proteus vulgaris NCIM 2027 at 500 ug/disk after 24 hrs by disk diffusion method; assay type: functional; settings: NCIM 2027, 24 h, read-out: DIZ; summary of the method: as §1
Bacillus cereus [20] = assay: Antimicrobial activity against Bacillus cereus NCIM 2155 at 1000 ug/disk after 24 hrs by disk diffusion method; assay type: functional; settings: NCIM 2155, 24 h, read-out: DIZ; summary of the method: as §1
Escherichia coli [21] = assay: Antimicrobial activity against Escherichia coli NCIM 2065 at 1000 ug/disk after 24 hrs by disk diffusion method; assay type: functional; settings: NCIM 2065, 24 h, read-out: DIZ; summary of the method: as §1
Escherichia coli [22] = assay: Antimicrobial activity against Escherichia coli NCIM 2065 at 500 ug/disk after 24 hrs by disk diffusion method; assay type: functional; settings: NCIM 2065, 24 h, read-out: DIZ; summary of the method: as §1
Aspergillus flavus [23] = assay: Antimicrobial activity against Aspergillus flavus NCIM 902 at 500 ug/disk after 72 hrs by disk diffusion method; assay type: functional; settings: NCIM 902, 72 h, read-out: DIZ; summary of the method: as §3
Escherichia coli [24] = assay: Antimicrobial activity against Escherichia coli NCIM 2065 after 24 hrs by serial dilution method; assay type: functional; settings: NCIM 2065, 24 h; summary of the method: as §6
Lipomyces lipofer [25] = assay: Antimicrobial activity against Lipomyces lipofer NCIM 3252 at 1000 ug/disk after 72 hrs by disk diffusion method; assay type: functional; settings: NCIM 3252, 72 h, read-out: DIZ; summary of the method: as §3
Klebsiella aerogenes [26] = assay: Antimicrobial activity against Klebsiella aerogenes NCIM 2239 at 1000 ug/disk after 24 hrs by disk diffusion method; assay type: functional; settings: NCIM 2239, 24 h, read-out: DIZ; summary of the method: as §1
Trichoderma viride [27] = assay: Antimicrobial activity against Trichoderma viride NCIM 1195 at 500 ug/disk after 72 hrs by disk diffusion method; assay type: functional; settings: NCIM 1195, 72 h, read-out: DIZ; summary of the method: as §4
Trichoderma viride [28] = assay: Antimicrobial activity against Trichoderma viride NCIM 1195 after 72 hrs by serial dilution method; assay type: functional; settings: NCIM 1195, 72 h; summary of the method: as §5
Salmonella typhimurium [29] = assay: Antimicrobial activity against Salmonella Typhimurium NCIM 2501 at 1000 ug/disk after 24 hrs by disk diffusion method; assay type: functional, Salmonella enterica subsp. enterica serovar Typhimurium; settings: Salmonella enterica, NCIM 2501, 24 h; read-out: DIZ; summary of the method: as §2
Staphylococcus [30] = assay: Antimicrobial activity against Staphylococcus albus NCIM 2178 at 500 ug/disk after 24 hrs by disk diffusion method; assay type: functional; settings: NCIM 2178, 24 h, read-out: DIZ; summary of the method: as §2
Aspergillus flavus [31] = assay: Antimicrobial activity against Aspergillus flavus NCIM 902 at 1000 ug/disk after 72 hrs by disk diffusion method; assay type: functional; settings: NCIM 902, 72 h, read-out: DIZ; summary of the method: as §3

Work on `CC1(C)CC(=O)C2=C(C1)Nc1c(ccc3ccccc13)C2c1ccc(O)cc1` (centres undefined) yielded a zone of inhibition at 1000 µg/disc (Proteus vulgaris [1]) of 9 mm, a zone of inhibition at 500 µg/disc [2] of 7 mm and a zone of inhibition at 1000 µg/disc (Aliivibrio fischeri [3]) of 9 mm. The MIC (Aliivibrio fischeri [4]) was 125 µg/mL (≈ 338 µM), the zone of inhibition at 1000 µg/disc (Aspergillus parasiticus [5]) was 14 mm and the zone of inhibition at 500 µg/disc (Aliivibrio fischeri [6]) was 7 mm. For the same compound, the zone of inhibition at 500 µg/disc (Bacillus cereus [7]) was 9 mm, the zone of inhibition at 500 µg/disc (Klebsiella aerogenes [8]) was 9 mm and the zone of inhibition at 1000 µg/disc (Rhodotorula mucilaginosa [9]) was 23 mm. It also gave a zone of inhibition at 1000 µg/disc (Pseudomonas aeruginosa) of 9 mm, a zone of inhibition at 500 µg/disc (Salmonella typhimurium [10]) of 9 mm and an MIC (Rhodotorula mucilaginosa [11]) of 3.9 µg/mL (≈ 10.6 µM). The zone of inhibition at 500 µg/disc (Aspergillus parasiticus [12]) was 12 mm, the zone of inhibition at 500 µg/disc (Lipomyces lipofer [13]) was 7 mm and the “diameter of the inhibition zone (DIZ)” value (Penicillium chrysogenum) was “inactive”. The MIC (Bacillus subtilis [14]) was 62.5 µg/mL (≈ 169 µM), the “diameter of the inhibition zone (DIZ)” value (Aspergillus fumigatus) was “inactive” and the zone of inhibition at 500 µg/disc (Rhodotorula mucilaginosa [15]) was 21 mm. For the same compound, the zone of inhibition at 1000 µg/disc [16] was 10 mm, the zone of inhibition at 500 µg/disc (Bacillus subtilis [17]) was 7 mm and the zone of inhibition at 1000 µg/disc (Staphylococcus [18]) was 8 mm. For the same compound, the zone of inhibition at 500 µg/disc (Proteus vulgaris [19]) was 7 mm, the zone of inhibition at 1000 µg/disc (Bacillus cereus [20]) was 11 mm and the zone of inhibition at 1000 µg/disc (Escherichia coli [21]) was 12 mm. It also gave a zone of inhibition at 500 µg/disc (Escherichia coli [22]) of 7 mm, a zone of inhibition at 500 µg/disc (Aspergillus flavus [23]) of 9 mm and an MIC (Escherichia coli [24]) of 31.2 µg/mL (≈ 84.4 µM). For the same compound, the zone of inhibition at 1000 µg/disc (Lipomyces lipofer [25]) was 10 mm, the zone of inhibition at 1000 µg/disc (Klebsiella aerogenes [26]) was 12 mm and the zone of inhibition at 500 µg/disc (Trichoderma viride [27]) was 10 mm. It also gave an MIC (Trichoderma viride [28]) of 31.2 µg/mL (≈ 84.4 µM), a zone of inhibition at 1000 µg/disc (Salmonella typhimurium [29]) of 11 mm and a zone of inhibition at 500 µg/disc (Staphylococcus [30]) of 7 mm. The zone of inhibition at 1000 µg/disc (Aspergillus flavus [31]) was 12 mm.
